Experimental data taken from paper PMC10329961 (Advances in Therapy, 2023).
Structures can show the parent of a compound that is named as a salt.

Key:
healthy adult men = assay: Adverse events; assay type: in vivo, human; conditions: 8-day twice-daily instillation
In short: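 Healthy adult men, 3 × 3 crossover: three 8-day phases separated by drug-free intervals of at least 5 days. One drop of test eye drop was given in both eyes twice daily (09:00, 21:00), with morning dose only on day 8. Subjects were inpatients from day −1 to day 9. AEs and ADRs were tallied as number and percentage of subjects.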

[1] = system: healthy adults and patients with glaucoma; conditions: cited from earlier work
[2] = system: corneal endothelial cells; assay type: in vivo, human; conditions: after instillation, days 1 and 8; none developed grade 3
healthy volunteers = conditions: cited from earlier work; for pupil diameter after single instillation: healthy subjects, ref 37 (Lee et al.)
[3] = system: palpebral and bulbar conjunctivae; assay: Palpebral and bulbar conjunctival hyperemia grading by slit lamp microscope; assay type: in vivo, human; conditions: day 1, score – = 0, + = 1, 2+ = 2, 3+ = 3; for palpebral conjunctival hyperemia mean ± SD grade score: administration phase 1
In short: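 Conjunctival hyperemia was graded: – no or physiologic findings; + several vasodilatations; 2+ multiple or limbal vasodilatation; 3+ whole conjunctiva. Change from baseline per phase was averaged over both eyes and analysed by marginal model, n = 17–18.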

| morphologic changes in corneal endothelial cells (grade) [2] | palpebral conjunctival hyperemia mean ± SD grade score ([3]; 15 min post-instillation) | palpebral conjunctival hyperemia mean ± SD grade score ([3]; 1 h post-instillation) | bulbar conjunctival hyperemia mean ± SD grade score ([3]; 1 h post-instillation) | Compound | subjects with ADRs (healthy adult men) | subjects with AEs (healthy adult men) | subjects with conjunctival hyperemia as ADR (healthy adult men) | subjects with conjunctival hyperemia as AE (healthy adult men) | time of peak of transient conjunctival hyperemia after instillation [1] | pupil diameter after single instillation (healthy volunteers) | effect on pupil (healthy volunteers; healthy volunteers) |
| --- | --- | --- | --- | --- | --- | --- | --- | --- | --- | --- | --- |
| grade 1 or 2 | 1.4 ± 0.6 | 0.9 ± 0.7 | 0.9 ± 0.5 | C[C@H]1CNCCCN1S(=O)(=O)c1cccc2cncc(F)c12 [ripasudil, ripasudil hydrochloride hydrate] | 100.0% | 100.0% | 100.0% | 100.0% | 5 to 15 min | no change in pupil diameter |  |
| No morphologic changes |  |  |  | Brc1c(NC2=NCCN2)ccc2nccnc12 [brimonidine, brimonidine tartrate] | 58.8% | 70.6% | 47.1% | 58.8% |  | significantly decreased | moderate miotic effect |
